Numbered stars: 1 amine (or outer) side, 2 acyl side, 3 side chain; on linkers, the order of the positions; unused ones are H or OH. Bridge positions count the residues as written; N and C are the ends. Square brackets hold non-standard residues; d marks the D form. Peptide text beside a SMILES is read from it. * marks the point of attachment. hTyr(3S-OH,4S-OH,3'-OSO3H) = N[C@H](C(=O)O)[C@H](O)[C@@H](O)c1ccc(O)c(OS(=O)(=O)O)c1; Orn(4R-OH,5R-OH) = O=C([C@H](C[C@@H](O)[C@@H](O)N[*:3])N[*:1])[*:2]; Pro(3S-OH,4S-Me) = C[C@H]1CN[C@H](C(=O)O)[C@H]1O; X1 = CCCCCOc1ccc(-c2cc(-c3ccc(C(=O)*)cc3)no2)cc1; Gln(3R-OH) = NC(=O)C[C@@H](O)[C@H](N)C(=O)O; Hyp = O=C(O)[C@@H]1C[C@@H](O)CN1
Columns and labels:
[1] = Drug level in lung transplant recipient invasive aspergillosis patient plasma at 150 mg, iv QD for 4 consecutive days measured after 8 hrs post last dose by HPLC; assay type: ADME, organism-based; conditions: human, read-out: Drug uptake
Method in brief: (§1)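 150-mg IV micafungin, then bronchoscopy with BAL (20-ml saline aliquots) at the stated time after the dose. Blood was drawn in heparin at the same time. The BAL fluid was spun at 400 × g for 5 min at 4°C; supernatant and cell pellet were frozen at −80°C. Micafungin was measured by solid-phase extraction and C8 HPLC with UV detection at 271.5 nm, using anidulafungin as internal standard.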

[2] = Drug level in lung transplant recipient invasive aspergillosis patient plasma at 150 mg, iv QD for 4 consecutive days measured after 18 hrs post last dose by HPLC; assay type: ADME, organism-based; conditions: human, read-out: Drug uptake; method in brief: as §1
[3] = Drug level in lung transplant recipient invasive aspergillosis patient plasma at 150 mg, iv QD for 4 consecutive days measured after 24 hrs post last dose by HPLC; assay type: ADME, organism-based; conditions: human, read-out: Drug uptake; method in brief: as §1
[4] = Drug level in epithelial lining fluid of lung transplant recipient invasive aspergillosis patient at 150 mg, iv QD for 4 consecutive days measured after 3 hrs post last dose by HPLC; assay type: ADME, organism-based; conditions: human, read-out: Drug uptake; method in brief: as §1
[5] = Drug level in epithelial lining fluid of lung transplant recipient invasive aspergillosis patient at 150 mg, iv QD for 4 consecutive days measured after 8 hrs post last dose by HPLC; assay type: ADME, organism-based; conditions: human, read-out: Drug uptake; method in brief: as §1
[6] = Drug level in lung transplant recipient invasive aspergillosis patient epithelial lining fluid at 150 mg, iv QD for 4 consecutive days measured after 18 hrs post last dose by HPLC; assay type: ADME, organism-based; conditions: human, read-out: Drug uptake; method in brief: as §1
[7] = Drug level in epithelial lining fluid of lung transplant recipient invasive aspergillosis patient at 150 mg, iv QD for 4 consecutive days measured after 24 hrs post last dose by HPLC; assay type: ADME, organism-based; conditions: human, read-out: Drug uptake; method in brief: as §1
[8] = Drug level in alveolar cells of lung transplant recipient invasive aspergillosis patient at 150 mg, iv QD for 4 consecutive days measured after 3 hrs post last dose by HPLC; assay type: ADME, organism-based, Pneumocyte; conditions: human, read-out: Drug uptake; method in brief: as §1
[9] = Drug level in alveolar cells of lung transplant recipient invasive aspergillosis patient at 150 mg, iv QD for 4 consecutive days measured after 8 hrs post last dose by HPLC; assay type: ADME, organism-based, Pneumocyte; conditions: human, read-out: Drug uptake; method in brief: as §1
[10] = Drug level in alveolar cells of lung transplant recipient invasive aspergillosis patient at 150 mg, iv QD for 4 consecutive days measured after 18 hrs post last dose by HPLC; assay type: ADME, organism-based, Pneumocyte; conditions: human, read-out: Drug uptake; method in brief: as §1
[11] = Drug level in alveolar cells of lung transplant recipient invasive aspergillosis patient at 150 mg, iv QD for 4 consecutive days measured after 24 hrs post last dose by HPLC; assay type: ADME, organism-based, Pneumocyte; conditions: human, read-out: Drug uptake; method in brief: as §1
[12] = Ratio of drug level in epithelial lining fluid to plasma in lung transplant recipient invasive aspergillosis patient at 150 mg, iv QD for 4 consecutive days measured after 3 hrs post last dose; assay type: ADME, organism-based; conditions: human
[13] = Ratio of drug level in epithelial lining fluid to plasma in lung transplant recipient invasive aspergillosis patient at 150 mg, iv QD for 4 consecutive days measured after 8 hrs post last dose; assay type: ADME, organism-based; conditions: human
[14] = Ratio of drug level in epithelial lining fluid to plasma in lung transplant recipient invasive aspergillosis patient at 150 mg, iv QD for 4 consecutive days measured after 18 hrs post last dose; assay type: ADME, organism-based; conditions: human
[15] = Ratio of drug level in epithelial lining fluid to plasma in lung transplant recipient invasive aspergillosis patient at 150 mg, iv QD for 4 consecutive days measured after 24 hrs post last dose; assay type: ADME, organism-based; conditions: human
[16] = Ratio of drug level in alveolar cell to plasma of lung transplant recipient invasive aspergillosis patient at 150 mg, iv QD for 4 consecutive days measured after 3 hrs post last dose; assay type: ADME, organism-based, Pneumocyte; conditions: human, alveolar cells / plasma
[17] = Ratio of drug level in alveolar cell to plasma of lung transplant recipient invasive aspergillosis patient at 150 mg, iv QD for 4 consecutive days measured after 8 hrs post last dose; assay type: ADME, organism-based, Pneumocyte; conditions: human, alveolar cells / plasma
[18] = Ratio of drug level in alveolar cell to plasma of lung transplant recipient invasive aspergillosis patient at 150 mg, iv QD for 4 consecutive days measured after 18 hrs post last dose; assay type: ADME, organism-based, Pneumocyte; conditions: human, alveolar cells / plasma
[19] = Ratio of drug level in alveolar cell to plasma of lung transplant recipient invasive aspergillosis patient at 150 mg, iv QD for 4 consecutive days measured after 24 hrs post last dose; assay type: ADME, organism-based, Pneumocyte; conditions: human, alveolar cells / plasma
[20] = Cmax in lung transplant recipient invasive aspergillosis patient plasma at 150 mg, iv QD for 4 consecutive days by HPLC; assay type: ADME, organism-based; design: dose 150 mg, route intravenous; conditions: human
Method in brief: (§2)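 150-mg IV dose; BAL at 3, 5, 8, 18 or 24 h after the dose, about 4 subjects per time group. Plasma, ELF and alveolar cell drug was measured by reversed-phase HPLC with UV detection. Values were averaged per time point. Cmax is the highest mean over the five groups; Tmax is the mean dose-to-BAL time of that group.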

[21] = Cmax in epithelial lining fluid of lung transplant recipient invasive aspergillosis patient at 150 mg, iv QD for 4 consecutive days by HPLC; assay type: ADME, organism-based; design: dose 150 mg, route intravenous; conditions: human; method in brief: as §2
[22] = Cmax in alveolar cells of lung transplant recipient invasive aspergillosis patient at 150 mg, iv QD for 4 consecutive days by HPLC; assay type: ADME, organism-based, Pneumocyte; design: dose 150 mg, route intravenous; conditions: human; method in brief: as §2
[23] = Tmax in lung transplant recipient invasive aspergillosis patient plasma at 150 mg, iv QD for 4 consecutive days by HPLC; assay type: ADME, organism-based; conditions: human; method in brief: as §2
[24] = Tmax in epithelial lining fluid of lung transplant recipient invasive aspergillosis patient at 150 mg, iv QD for 4 consecutive days by HPLC; assay type: ADME, organism-based; conditions: human; method in brief: as §2
[25] = Tmax in alveolar cells of lung transplant recipient invasive aspergillosis patient at 150 mg, iv QD for 4 consecutive days by HPLC; assay type: ADME, organism-based, Pneumocyte; conditions: human; method in brief: as §2

**Q.** For `CCCCCOc1ccc(-c2cc(-c3ccc(C(=O)N[C@H]4C[C@@H](O)[C@@H](O)NC(=O)[C@@H]5[C@@H](O)[C@@H](C)CN5C(=O)[C@H]([C@H](O)CC(N)=O)NC(=O)[C@H]([C@H](O)[C@@H](O)c5ccc(O)c(OS(=O)(=O)O)c5)NC(=O)[C@@H]5C[C@@H](O)CN5C(=O)[C@H]([C@@H](C)O)NC4=O)cc3)no2)cc1` [MICAFUNGIN] (X1-[Orn(4R-OH,5R-OH)]T[Hyp][hTyr(3S-OH,4S-OH,3'-OSO3H)][Gln(3R-OH)][Pro(3S-OH,4S-Me)]; lactam 1-C), which concentration at 8 h [1] is on record?
**A.** 3930 ng/mL

**Q.** What about the concentration at 18 h [2] of the same molecule?
**A.** 2380 ng/mL

**Q.** And the concentration at 24 h [3]?
**A.** 1570 ng/mL

**Q.** What about the concentration at 3 h [4] of the same molecule?
**A.** 40 ng/mL

**Q.** And the concentration at 8 h [5]?
**A.** 50 ng/mL

**Q.** What about the concentration at 18 h [6] of the same molecule?
**A.** 80 ng/mL

**Q.** And the concentration at 24 h [7]?
**A.** 1380 ng/mL

**Q.** What about the concentration at 3 h [8] of the same molecule?
**A.** 7170 ng/mL

**Q.** And the concentration at 8 h [9]?
**A.** 4860 ng/mL

**Q.** What about the concentration at 18 h [10] of the same molecule?
**A.** 17400 ng/mL

**Q.** And the concentration at 24 h [11]?
**A.** 9990 ng/mL

**Q.** What about the Kp at 3 h [12] of the same molecule?
**A.** 0.01

**Q.** And the Kp at 8 h [13]?
**A.** 0.01

**Q.** What about the Kp at 18 h [14] of the same molecule?
**A.** 0.04

**Q.** And the Kp at 24 h [15]?
**A.** 1.1

**Q.** What about the Kp at 3 h [16] of the same molecule?
**A.** 1.53

**Q.** What about the Kp at 8 h [17] of the same molecule?
**A.** 1.23

**Q.** What about the Kp at 18 h [18] of the same molecule?
**A.** 7.62

**Q.** And the Kp at 24 h [19]?
**A.** 6.22

**Q.** And the Cmax [20]?
**A.** 4930 ng/mL

**Q.** And the Cmax [21]?
**A.** 1380 ng/mL

**Q.** And the Cmax [22]?
**A.** 17400 ng/mL

**Q.** And the Tmax [23]?
**A.** 4 h

**Q.** And the Tmax [24]?
**A.** 24.2 h

**Q.** What about the Tmax [25] of the same molecule?
**A.** 17.9 h
